Measured values taken from ChEMBL document CHEMBL2380254, “Optimization of tocotrienols as antiproliferative and antimigratory leads” (Eur J Med Chem, 2013).

Tests used:
Format in all cases: functional
[1] = Growth inhibition of human HCC2998 cells assessed as cell growth at 10 uM after 48 hrs by sulforhodamine B assay; conditions: HCC 2998, 48 h, read-out: Activity
How it was run: (§1)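 NCI-60 single-dose screen at 10 µM: cells in RPMI 1640 with 5% FBS, preincubated 24 h, then exposed 48 h at 37 °C. TCA fixation (16% final for suspension cells), SRB staining, absorbance 515 nm. Percent growth relative to time-zero and untreated control plates; negative values indicate cell kill.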

[2] = test system: BT-549; experiment: Growth inhibition of human BT549 cells after 48 hrs by sulforhodamine B assay; conditions: BT-549, 48 h
How it was run: (§2)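 NCI-60 screen: cells in RPMI 1640 with 5% FBS and 2 mM glutamine, 5000–40,000 cells/well, preincubated 24 h. Five concentrations (10-fold dilutions; 100 to 0.001 µM) applied for 48 h at 37 °C. TCA fixation, SRB stain, absorbance at 515 nm. Time-zero plates included; GI50 where 100×(T−T0)/(C−T0)=50.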

[3] = test system: SW-620; experiment: Growth inhibition of human SW620 cells assessed as cell growth at 10 uM after 48 hrs by sulforhodamine B assay; conditions: SW-620, 48 h, read-out: Activity
How it was run: (§3)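 Single-dose NCI-60 test at 10 µM. Cells were grown in RPMI 1640 with 5% FBS and 2 mM L-glutamine, preincubated 24 h, with T0 plates TCA-fixed. Exposure was 48 h at 37 °C, 5% CO2. Cells were fixed with cold TCA (final 10%, 4 °C, 60 min), stained with SRB and read at 515 nm. Percent growth was taken relative to T0 and untreated control; negative values denote cell kill.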

[4] = test system: NCI-H322M; experiment: Growth inhibition of human NCI-H322M cells assessed as cell growth at 10 uM after 48 hrs by sulforhodamine B assay; conditions: read-out: Activity
How it was run: (§4)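 Single-dose NCI-60 screen: adherent cells in RPMI 1640 with 5% FBS were exposed to 10 µM for 48 h at 37 °C after a 24 h preincubation. They were fixed in situ with cold TCA (10% final), stained with 0.4% SRB in 1% acetic acid, solubilized in 10 mM Tris base, and read at 515 nm. Percent growth was taken relative to time-zero and control plates.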

[5] = Growth inhibition of human HCC2998 cells after 48 hrs by sulforhodamine B assay; conditions: HCC 2998, 48 h; how it was run: as §2
[6] = test system: NCI-H460; experiment: Growth inhibition of human NCI-H460 cells assessed as cell growth at 10 uM after 48 hrs by sulforhodamine B assay; conditions: NCI-H460, 48 h, read-out: Activity; how it was run: as §4
[7] = test system: Malme-3M; experiment: Growth inhibition of human MALME-3M cells assessed as cell growth at 10 uM after 48 hrs by sulforhodamine B assay; conditions: read-out: Activity; how it was run: as §4
[8] = test system: A549; experiment: Growth inhibition of human A549/ATCC cells assessed as cell growth at 10 uM after 48 hrs by sulforhodamine B assay; conditions: A549, 48 h, read-out: Activity; how it was run: as §1
[9] = test system: OVCAR-3; experiment: Growth inhibition of human OVCAR3 cells after 48 hrs by sulforhodamine B assay; conditions: OVCAR-3, 48 h
How it was run: (§5)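 NCI-60 panel cells grown in RPMI 1640 with 5% FBS and 2 mM L-glutamine, seeded at 5000–40,000 cells/well and preincubated 24 h. Five 10-fold dilutions (0.001–100 µM) from DMSO stocks were added for 48 h at 37 °C. Adherent cells were fixed with cold TCA (10% final) for 60 min at 4 °C, stained with 0.4% SRB, and read at 515 nm. GI50 was set where 100×(T−T0)/(C−T0)=50.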

[10] = test system: OVCAR-5; experiment: Growth inhibition of human OVCAR5 cells after 48 hrs by sulforhodamine B assay; conditions: OVCAR-5, 48 h; how it was run: as §5
[11] = Growth inhibition of human EKVX cells after 48 hrs by sulforhodamine B assay; how it was run: as §2
[12] = test system: MDA-MB-435; experiment: Growth inhibition of human MDA-MB-435 cells assessed as cell growth at 10 uM after 48 hrs by sulforhodamine B assay; conditions: MDA-MB-435, 48 h, read-out: Activity; how it was run: as §4
[13] = test system: T47D; experiment: Growth inhibition of human T47D cells assessed as cell growth at 10 uM after 48 hrs by sulforhodamine B assay; conditions: read-out: Activity; how it was run: as §3
[14] = test system: HT-29; experiment: Growth inhibition of human HT-29 cells assessed as cell growth at 10 uM after 48 hrs by sulforhodamine B assay; conditions: HT-29, 48 h, read-out: Activity; how it was run: as §1
[15] = test system: HOP-92; experiment: Growth inhibition of human HOP92 cells after 48 hrs by sulforhodamine B assay; conditions: HOP-92, 48 h; how it was run: as §2
[16] = test system: OVCAR-4; experiment: Growth inhibition of human OVCAR4 cells after 48 hrs by sulforhodamine B assay; conditions: OVCAR-4, 48 h; how it was run: as §5
[17] = test system: SR; experiment: Growth inhibition of human SR cells assessed as cell growth at 10 uM after 48 hrs by sulforhodamine B assay; conditions: read-out: Activity
How it was run: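 Suspension line in RPMI 1640 with 5% FBS, single 10 µM dose for 48 h. Settled cells were fixed with TCA (final 16%), then SRB-stained and read at 515 nm. Percent growth was taken versus T0 and control; negative values denote cytotoxicity.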

[18] = test system: NCI-H226; experiment: Growth inhibition of human NCI-H226 cells assessed as cell growth at 10 uM after 48 hrs by sulforhodamine B assay; conditions: NCI-H226, 48 h, read-out: Activity; how it was run: as §4
[19] = test system: HT-29; experiment: Growth inhibition of human HT-29 cells after 48 hrs by sulforhodamine B assay; conditions: HT-29, 48 h; how it was run: as §2
[20] = test system: OVCAR-5; experiment: Growth inhibition of human OVCAR5 cells assessed as cell growth at 10 uM after 48 hrs by sulforhodamine B assay; conditions: OVCAR-5, 48 h, read-out: Activity; how it was run: as §4
[21] = test system: MDA-MB-468; experiment: Growth inhibition of human MDA-MB-468 cells after 48 hrs by sulforhodamine B assay; conditions: MDA-MB-468, 48 h; how it was run: as §5
[22] = test system: TK-10; experiment: Growth inhibition of human TK10 cells assessed as cell growth at 10 uM after 48 hrs by sulforhodamine B assay; conditions: TK-10, 48 h, read-out: Activity; how it was run: as §3
[23] = test system: RXF 393; experiment: Growth inhibition of human RXF393 cells assessed as cell growth at 10 uM after 48 hrs by sulforhodamine B assay; conditions: RXF 393, 48 h, read-out: Activity; how it was run: as §4
[24] = test system: 786-0; experiment: Growth inhibition of human 786-0 cells after 48 hrs by sulforhodamine B assay; conditions: 786-0, 48 h; how it was run: as §2
[25] = test system: ACHN; experiment: Growth inhibition of human ACHN cells assessed as cell growth at 10 uM after 48 hrs by sulforhodamine B assay; conditions: read-out: Activity; how it was run: as §1
[26] = test system: K562; experiment: Growth inhibition of human K562 cells assessed as cell growth at 10 uM after 48 hrs by sulforhodamine B assay; conditions: K562, 48 h, read-out: Activity; how it was run: as §1
[27] = test system: HOP-92; experiment: Growth inhibition of human HOP92 cells assessed as cell growth at 10 uM after 48 hrs by sulforhodamine B assay; conditions: HOP-92, 48 h, read-out: Activity; how it was run: as §1

Compound	growth at 10 µM [1] [%]	GI50 [2] [µM]	growth at 10 µM [3] [%]	growth at 10 µM [4] [%]	GI50 [5] [nM]	growth at 10 µM [6] [%]	growth at 10 µM [7] [%]	growth at 10 µM [8] [%]	GI50 [9] [nM]	GI50 [10] [nM]	GI50 [11] [nM]	growth at 10 µM [12] [%]	growth at 10 µM [13] [%]	growth at 10 µM [14] [%]	GI50 [15] [nM]	GI50 [16] [nM]	growth at 10 µM [17] [%]	growth at 10 µM [18] [%]	GI50 [19] [nM]	growth at 10 µM [20] [%]	further results
CC(C)=CCC/C(C)=C/CC/C(C)=C/CC[C@]1(C)CCc2c3c(cc(C)c2O1)OCN(CCCCCCCCO)C3	-90.9	5.69	-46	-76.3	583	0.55	-56.5	-85.3	811	2730	2980	-76.2	-67	-77.2	1840	585	-53.3	50.2	703	-70.8	GI50 [21]: 591 nM; growth at 10 µM [22]: 51.2%; growth at 10 µM [23]: -97.1%; GI50 [24]: 2710 nM; growth at 10 µM [25]: -97.6%
CC(C)=CCC/C(C)=C/CC/C(C)=C/CC[C@]1(C)CCc2c3c(c(C)c(C)c2O1)OCN(CCCCO)C3	-61.8	> 10	-16.1	84.8	1840	4.31	93.3	70	3850	> 10000	> 10000	53.9	59.1	54.4	2900	3110	-11.1	100	2870	83.1	GI50 [21]: 2530 nM; growth at 10 µM [22]: 101%; growth at 10 µM [23]: 78.2%; GI50 [24]: > 10000 nM; growth at 10 µM [25]: 78.8%
CC(C)=CCC/C(C)=C/CC/C(C)=C/CC[C@]1(C)CCc2c3c(cc(C)c2O1)OCN(C1CCN(Cc2ccccc2)CC1)C3	-36.1	1.89	100	19	626	-78.7	122	49.6	1390	2170	1690	3.07	89.3	22.7	269	1540	-35	101	1840	79	growth at 10 µM [26]: -29.3%; growth at 10 µM [27]: 37.4%; GI50 [21]: 1410 nM; growth at 10 µM [22]: 82.5%; GI50 [24]: 1520 nM; growth at 10 µM [25]: 83.2%
